Results taken from ChEMBL document CHEMBL3272318, “Antimalarials. 8. Synthesis of amino ethers as candidate antimalarials” (J Med Chem, 1976).
The source made the active and inactive calls. No cut-off for these calls is given here.

How the values were obtained:
Plasmodium berghei = assay: Antimalarial activity against blood schizont stage of Plasmodium berghei infected in mouse at 640 mg/kg; format: functional, organism-based; design: dose 640 mg/kg
Plasmodium gallinaceum = assay: Antimalarial activity against sporozoite stage of Plasmodium gallinaceum infected in chick at 480 mg/kg; format: functional, organism-based; design: dose 480 mg/kg
In short: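 Prophylactic screen run at the Rane Laboratory (University of Miami) in chicks infected with Plasmodium gallinaceum. Compounds were tested at doses up to 480 mg/kg.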

Mus musculus = species: Mus musculus; assay: Toxicity in mouse infected with blood schizont stage of Plasmodium berghei; format: organism-based; settings: in vivo

| Structure (SMILES) | Activity (Plasmodium berghei) | Activity (Plasmodium gallinaceum) | Activity (Mus musculus) |
| --- | --- | --- | --- |
| CC1(C2CCN(C(=O)O)CC2)OC1c1ccc(Cl)cc1 (stereo unspecified) | inactive | inactive | Toxic |
| CCC(Cc1ccc(Cl)cc1)(OC)C1CCCNC1.O=C(O)CCC(=O)O (stereo unspecified) | inactive | inactive | Toxic |
| CCC(CC1CCNCC1)(OC)c1ccc(Cl)cc1 (stereo unspecified) | inactive | inactive | Toxic |
| COC(CC1CCNCC1)c1ccc(Cl)cc1.Cl (stereo unspecified) | inactive | inactive | Toxic |
| CCOC(C)(CC1CCNCC1)c1ccc(Cl)cc1 (stereo unspecified) | inactive | inactive | Toxic |
| CCC(CC1CCCNC1)(OC)c1ccc(Cl)cc1 (stereo unspecified) | inactive | inactive | Toxic |
| COC(c1ccc(Cl)cc1)C(C)C1CCNCC1.Cl (stereo unspecified) | inactive | inactive | Toxic |
| CN1CCC(C2(C)OC2c2ccc(Cl)cc2)CC1.Cc1ccc(S(=O)(=O)O)cc1 (stereo unspecified) | inactive | inactive | Toxic |
| CC(C)(Br)C(=O)c1ccc(-c2ccc(Cl)cc2)cc1 | inactive | inactive | Toxic |
| CCOC(c1ccc(Cl)cc1)C(C)C1CCNCC1.O=C(O)CCC(=O)O (stereo unspecified) | inactive | inactive | Toxic |
| CCOC(C)(Cc1ccc(Cl)cc1)C1CCNCC1.Cl (stereo unspecified) | inactive | inactive | Toxic |
| CC(C)(Br)C(=O)c1ccc(Cl)cc1 | inactive | inactive | Toxic |
